Assay results as given in ChEMBL document CHEMBL1153585, “Evaluation of in vivo wound-healing potential of 2-[4-(2,4-dimethoxy-benzoyl)-phenoxy]-1-[4-(3-piperidin-4-yl-propyl)-piperidin-1-yl]-ethanone derivatives” (2009).
Activity calls are given as the source filed them. The rule behind the calls is not given here.

How the values were obtained:
Rattus norvegicus [1] = assay: Wound healing activity in po dosed Swiss albino rat incision wound model assessed as increase in dry weight of granulation tissue after 24 hrs; type: functional, organism-based
Rattus norvegicus [2] = assay: Wound healing activity in po dosed Swiss albino rat dead space wound model assessed as granuloma epithelialization and collagenation; type: functional, organism-based
Rattus norvegicus [3] = assay: Wound healing activity in po dosed Swiss albino rat dead space wound model assessed as wet weight of granulation tissue per 100 gm after 24 hrs; type: functional
Summary of the method: (§1)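 Oral dosing by feeding tube of a 4 mg/mL suspension in 1% (w/v) Tween-80, prepared fresh. Ten groups of four animals: untreated control, a 0.2% (w/w) nitrofurazone ointment reference, and eight test groups. Granulation tissue was weighed wet and dry, and its breaking strength was measured. Values are mean ± SE of 4 animals, analysed by one-way ANOVA with Tukey's test against control.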

Rattus norvegicus [4] = assay: Wound healing activity in po dosed Swiss albino rat dead space wound model assessed as dry weight of granulation tissue per 100 gm after 24 hrs; type: functional; summary of the method: as §1
Rattus norvegicus [5] = assay: Wound healing activity in po dosed Swiss albino rat dead space wound model assessed as skin breaking strength after 10 days; type: functional; summary of the method: as §1
Rattus norvegicus [6] = assay: Wound healing activity in po dosed Swiss albino rat incision wound model assessed as skin breaking strength after 10 days; type: functional
Rattus norvegicus [7] = assay: Wound healing activity in po dosed Swiss albino rat incision wound model assessed as increase in wet weight of granulation tissue after 24 hrs; type: functional, organism-based

SMILES	Activity (Rattus norvegicus [1])	Activity (Rattus norvegicus [2])	Activity (Rattus norvegicus [3])	Activity (Rattus norvegicus [4])	Activity (Rattus norvegicus [5])	Activity (Rattus norvegicus [6])	Activity (Rattus norvegicus [7])
COc1ccc(C(=O)c2ccc(OCC(=O)N3CCC(CCCC4CCN(C(=S)Nc5ccccc5Cl)CC4)CC3)cc2)c(OC)c1	Active	Active	134.79 mg	26.04 mg	623.25 g	748.38 g	Active
COc1ccc(C(=O)c2ccc(OCC(=O)N3CCC(CCCC4CCN(C(=S)Nc5ccc(Cl)cc5Cl)CC4)CC3)cc2)c(OC)c1			88.02 mg	21.02 mg	619.15 g	612.5 g	
COc1ccc(C(=O)c2ccc(OCC(=O)N3CCC(CCCC4CCN(C(=O)Nc5ccc(F)cc5)CC4)CC3)cc2)c(OC)c1			91.31 mg	17.8 mg	451.6 g	552.06 g	
COc1ccc(NC(=O)N2CCC(CCCC3CCN(C(=O)COc4ccc(C(=O)c5ccc(OC)cc5OC)cc4)CC3)CC2)cc1			112.48 mg	21.59 mg	414.19 g	503.89 g	
NC(=O)N/N=C/c1ccc([N+](=O)[O-])o1 [NITROFURAZONE]						875 g	
COc1ccc(C(=O)c2ccc(OCC(=O)N3CCC(CCCC4CCN(C(=O)Nc5ccc(Cl)cc5Cl)CC4)CC3)cc2)c(OC)c1			79 mg	17.81 mg	361.6 g	445.12 g	
COc1ccc(C(=O)c2ccc(OCC(=O)N3CCC(CCCC4CCN(C(=O)Nc5ccccc5Cl)CC4)CC3)cc2)c(OC)c1		Active	104.85 mg	21.01 mg	541.82 g	605.49 g	
COc1ccc(C(=O)c2ccc(OCC(=O)N3CCC(CCCC4CCN(C(=S)Nc5ccc(F)cc5)CC4)CC3)cc2)c(OC)c1	Active	Active	122.94 mg	26.27 mg	645.69 g	760.88 g	Active
COc1ccc(NC(=S)N2CCC(CCCC3CCN(C(=O)COc4ccc(C(=O)c5ccc(OC)cc5OC)cc4)CC3)CC2)cc1			80.54 mg	12.36 mg	355.42 g	675 g	
